Reference: paper PMC5503752 (Biophysical chemistry, 2017)
Read-outs that look alike come from different tables or passages of the source.

Tests used:
[1] = tested on: CaV1.2 IQ motif; conditions: cited from earlier work
[2] = tested on: NaV1.2 IQ motif; set-up: species or system rat; conditions: free [CaM] 50–100 nM (estimated)
How it was run: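 Single-site fractional saturation isotherms of the IQ motif by apo or calcium-saturated CaM were simulated from the single-site binding equation. Input was the free energies measured by biosensor titration.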

[3] = tested on: ryanodine receptor RyR1; conditions: cited from earlier work
[4] = tested on: sites III and IV of CaM bound to the NaV1.2 IQ motif; experiment: Simulation of calcium binding to CaM bound to the NaV1.2 IQ motif
How it was run: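 Calcium binding to sites III and IV of IQ-bound CaM was simulated by thermodynamic linkage. Inputs were earlier-measured calcium-binding energies of CaM alone (ΔG1 −7.76, ΔG2 −15.92 kcal/mol) and the apo-versus-Ca2+ difference in IQ binding. The simulation used a total free energy of −13.99 kcal/mol and the same cooperativity as free CaM.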

[5] = tested on: rat Nav1.2IQp; conditions: thermodynamic linkage analysis; cited from earlier work
[6] = tested on: NaV1.2IQ biosensor; type: binding, rat; conditions: for fractional decrease/change in YFP intensity of biosensor, apo: [CaM]:[biosensor] = 10^3:1, biosensor 4 nM, excitation 430 nm, YFP 525 nm
How it was run: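 Steady-state emission spectra were recorded with 430 nm excitation, showing CFP at 475 nm and YFP at 525 nm. Samples were biosensor alone or with >10^3-fold excess apo or Ca2+-saturated CaM, CaMN or CaMC, in titration buffer at pH 7.4 and 22 °C. Spectra were buffer-subtracted, dilution-corrected and normalized to free-biosensor intensity at 525 nm. Fractional YFP decrease was taken at λmax.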

[7] = tested on: IQ motifs of NaV1.2, 1.5, and 1.6; conditions: cited from earlier work
[8] = tested on: rat NaV1.2 IQ motif (residues 1901-1927) in YFP-CFP biosensor; experiment: CaM titrations of NaV1.2IQ YFP-CFP FRET biosensor; type: binding; conditions: for Kd: read-out: Kd, apo CaM, apo (no CaCl2), pH 7.4, 22 °C, calculated from average ΔG
How it was run: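 Rat NaV1.2 residues 1901–1927 inserted between YFP and CFP, expressed in BL21(DE3) (IPTG, 40 h, 18 °C), used as clarified lysate. Biosensor at 0.5 nM (apo) to 5 nM (Ca2+). Titrant: paramecium-sequence CaM or its domains.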

[9] = tested on: CaM bound to NaV1.2 IQ motif; conditions: cited from earlier work
[10] = tested on: CaM; conditions: absence of IQ motif; same conditions as this study; cited from earlier work
[11] = tested on: NaV1.5 DIII-DIV linker; conditions: cited from earlier work

Calmodulin [CaM]
affinity of (Ca^2+)4-CaM relative to apo CaM for CaV1.2 IQ motif [1]: higher affinity for (Ca^2+)4-CaM than apo CaM | predicted occupancy of NaV1.2 IQ motif, (Ca^2+)4-CaM [2]: 37–54% | predicted occupancy of NaV1.2 IQ motif, apo CaM [2]: 94–97% | effect on RyR1 ([3]; listed as apo CaM): activated | effect on RyR1 ([3]; listed as calcium-saturated CaM): inhibited | predicted occupancy of IQ motif by (Ca^2+)4-CaM at high calcium ([4]; 10 03BCM free calcium): ~ 68% | relative affinity of apo vs calcium-saturated CaM for rat Nav1.2IQp [5]: binds more favorably than calcium-saturated CaM | fractional decrease/change in YFP intensity of biosensor, apo [6]: 36% | affinity for apo CaM relative to (Ca^2+)4-CaM, NaV IQ motifs [7]: higher affinity for apo CaM than (Ca^2+)4-CaM | ratio of Kd, (Ca^2+)4-CaM over apo CaM (higher, weaker) ([8]; (Ca^2+)4-CaM vs apo CaM): ~ 30 fold | Kd [8]: 3.2 nM

[Ca+2] [calcium]
calcium equivalents (ions per CaM) required for saturation ([9]; CaM bound to NaV1.2 IQ motif, NMR titration): 4 | calcium-binding affinity of sites III and IV (CaMC) in CaM-IQp complex [9]: diminished | ΔG1 (printed AG1) of calcium binding to CaM alone [10]: -7.76 kcal/mol | ΔG2 of calcium binding to CaM alone [10]: -15.92 kcal/mol | total free energy of calcium binding to sites III and IV of CaM bound to NaV1.2 IQ motif ([4]; simulation for illustration, same cooperativity as CaM alone): -13.99 kcal/mol

N-domain of CaM [CaMN]
deflection in fluorescence intensity relative to that seen at 50 nM CaMC ([6]; 50 pM CaMN (so in the source) vs 50 nM CaMC): less than 1% | fractional decrease/change in YFP intensity of biosensor, apo [6]: ~ 1% | binding of CaMN to NaV IQ motifs ([7]; NaV1.2, 1.5 and 1.6 IQ motifs): undetectable or very weak binding | binding to NaV1.2IQ biosensor, in words ([8]; CaMN, apo and 1 mM calcium): negligible binding

C-domain of CaM [CaMC]
affinity of CaMC for NaV1.5 DIII-DIV linker [11]: micromolar affinity | calcium-saturated CaMC bound to NaV1.2-IQ ([4]; neuronal intracellular Ca^2+ range centered on 10 03BCM, simulation, Fig. 7B): 50–75% | Kd [8]: 11.6 nM
